Data reported in ChEMBL document CHEMBL1126621 (J Med Chem, 1993).
pIC50: −log10 of the molar value. Bridge positions count the residues as written; N and C are the ends. Square brackets hold non-standard residues; d marks the D form. Peptide text beside a SMILES is read from it. Pen = CC(C)(S)[C@H](N)C(=O)O

Experiments:
[1] = target: Delta-type opioid receptor (Mus musculus, UniProt P32300); test: Inhibition of delta-selective antagonist binding to opioid receptor of mouse vas dferens
In short: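 Mouse vas deferens at 500 mg tension in Mg-free Krebs, 37 °C, 95% O2/5% CO2. Field-stimulated with 2-ms supramaximal pulses; isometric contractions recorded. Cumulative concentration-response. At least 2 assays in duplicate.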

Mu-type opioid receptor = Mu-type opioid receptor (Cavia porcellus, UniProt P97266); test: Inhibition of [3H]PL-17 binding to mu opioid receptor of guinea pig brain homogenate
[2] = target: T1, Kappa-type opioid receptor (Cavia porcellus, UniProt P41144); test: (§1) Inhibition of [3H]U-69593 binding to kappa opioid receptor of guinea pig brain homogenate
In short: (§2)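 Adult male Hartley guinea pig whole-brain membranes in 50 mM Tris-HCl pH 7.4, preincubated 25 °C 30 min to strip endogenous peptides. Assay buffer: Tris with BSA, bestatin, bacitracin, captopril, PMSF. Ten concentrations over 800-fold range, duplicate tubes. 10 μM naltrexone defined nonspecific binding. 25 °C for 3 h, then PEI-treated GF/B filtration and scintillation counting. One/two-site nonlinear regression or logistic fit. ≥3 independent runs, mean ± SEM.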

[3] = Relative affinity for delta and kappa opioid receptors of guinea pig brain homogenate; settings: Cavia porcellus
[4] = target: T1, Kappa-type opioid receptor; test: as §1; remark: listed apart in the source
In short: as §2, with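 “PMSF. Radioligand: [3H]DPDPE 1.0 nM (δ) or [3H]U-69,593 0.75 nM (κ).” for “PMSF.”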

Chain of Delta-type opioid receptor (P32300 whole entry): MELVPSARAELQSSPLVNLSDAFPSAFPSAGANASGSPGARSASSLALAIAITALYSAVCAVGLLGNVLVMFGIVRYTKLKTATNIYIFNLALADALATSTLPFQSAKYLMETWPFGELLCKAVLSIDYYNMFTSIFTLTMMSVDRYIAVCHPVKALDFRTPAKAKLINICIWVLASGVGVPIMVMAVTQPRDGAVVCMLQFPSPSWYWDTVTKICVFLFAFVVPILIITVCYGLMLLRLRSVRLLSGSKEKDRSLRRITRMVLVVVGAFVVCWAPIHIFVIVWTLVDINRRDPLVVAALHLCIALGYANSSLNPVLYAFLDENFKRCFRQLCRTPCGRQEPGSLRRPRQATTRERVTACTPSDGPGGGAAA
T1 sequence (P41144 whole entry): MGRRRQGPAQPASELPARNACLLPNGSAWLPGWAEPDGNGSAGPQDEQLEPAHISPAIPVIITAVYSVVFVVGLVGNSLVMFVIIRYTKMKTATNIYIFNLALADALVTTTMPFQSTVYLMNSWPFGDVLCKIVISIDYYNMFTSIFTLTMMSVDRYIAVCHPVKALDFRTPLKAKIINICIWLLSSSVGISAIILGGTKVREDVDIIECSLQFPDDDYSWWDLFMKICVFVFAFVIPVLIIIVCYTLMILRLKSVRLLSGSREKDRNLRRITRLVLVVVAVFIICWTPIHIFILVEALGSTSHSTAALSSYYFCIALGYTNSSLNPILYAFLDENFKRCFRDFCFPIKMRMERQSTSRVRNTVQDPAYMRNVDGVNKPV
Chain of Mu-type opioid receptor (P97266 whole entry): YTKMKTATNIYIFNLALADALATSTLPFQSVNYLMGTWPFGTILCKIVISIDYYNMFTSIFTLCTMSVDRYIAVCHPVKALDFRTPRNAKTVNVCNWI

Compound	pIC50 [1]	pIC50 (Mu-type opioid receptor)	pIC50 [2]	Selectivity [3]	pIC50 [4]
CC[C@H](C)[C@@H]1NC(=O)[C@H](CCCN=C(N)N)NC(=O)[C@H](CCCN=C(N)N)NC(=O)[C@@H](NC(=O)[C@H](Cc2ccccc2)NC(=O)CNC(=O)CNC(=O)[C@@H](N)Cc2ccc(O)cc2)CSSC[C@@H](C(=O)N2CCC[C@H]2C(=O)N[C@@H](CCCCN)C(N)=O)NC1=O (H-YGGFCRRICPK-NH2; disulfide 5-9)	< 5.52	8.19	9.06	–	–
CC[C@H](C)[C@H]1NC(=O)[C@H](CCCN=C(N)N)NC(=O)[C@@H](CCCN=C(N)N)NC(=O)[C@H](NC(=O)[C@H](Cc2ccccc2)NC(=O)CNC(=O)CNC(=O)[C@@H](N)Cc2ccccc2)CSSC[C@H](C(=O)O)NC(=O)[C@H]2CCCN2C(=O)[C@H](CCCN=C(N)N)NC1=O	–	–	–	26	–
CC[C@H](C)[C@@H]1NC(=O)[C@H](CCCN=C(N)N)NC(=O)[C@H](CCCN=C(N)N)NC(=O)[C@@H](NC(=O)[C@H](Cc2ccccc2)NC(=O)CNC(=O)CNC(=O)[C@@H](N)Cc2ccc(O)cc2)C(C)(C)SSC[C@@H](C(N)=O)NC(=O)[C@@H]2CCCN2C(=O)[C@H](CCCN=C(N)N)NC1=O (H-YGGF[Pen]RRIRPC-NH2; disulfide 5-11)	< 5.22	8.90	9.28	–	–
CC[C@H](C)[C@H]1NC(=O)[C@H](CCCN=C(N)N)NC(=O)[C@@H](NC(=O)[C@H](CC(C)C)NC(=O)[C@H](Cc2ccccc2)NC(=O)CNC(=O)CNC(=O)[C@@H](N)Cc2ccc(O)cc2)CSSC[C@@H](C(=O)N[C@@H](CCCCN)C(=O)O)NC(=O)[C@H](CCCN=C(N)N)NC1=O	–	–	–	10	–
CC[C@H](C)[C@@H]1NC(=O)[C@@H](CCCN=C(N)N)NC(=O)[C@H](CCCN=C(N)N)NC(=O)[C@H](NC(=O)[C@H](Cc2ccccc2)NC(=O)CNC(=O)CNC(=O)[C@@H](N)Cc2ccc(O)cc2)CSSC[C@H](C(=O)N[C@@H](CCCCN)C(=O)O)NC(=O)[C@@H](CCCN=C(N)N)NC1=O	–	–	–	139	–
CC[C@H](C)[C@H]1NC(=O)[C@H](CCCN=C(N)N)NC(=O)[C@@H](CCCN=C(N)N)NC(=O)[C@H](NC(=O)[C@H](Cc2ccccc2)NC(=O)CNC(=O)CNC(=O)[C@@H](N)Cc2ccc(O)cc2)C(C)(C)SSC[C@H](C(=O)O)NC(=O)[C@H]2CCCN2C(=O)[C@H](CCCN=C(N)N)NC1=O	–	–	–	165	–
CC[C@H](C)[C@@H]1NC(=O)[C@H](CCCNC(=N)N)NC(=O)[C@H](CCCNC(=N)N)NC(=O)[C@@H](NC(=O)[C@H](Cc2ccccc2)NC(=O)CNC(=O)CNC(=O)[C@@H](N)Cc2ccccc2)CSSC[C@@H](C(N)=O)NC(=O)[C@@H]2CCCN2C(=O)[C@H](CCCNC(=N)N)NC1=O (H-FGGFCRRIRPC-NH2; disulfide 5-11)	< 5.52	7.21	7.82	–	–
CC[C@H](C)[C@H]1NC(=O)[C@H](CCCN=C(N)N)NC(=O)[C@@H](CCCN=C(N)N)NC(=O)[C@H](NC(=O)[C@H](Cc2ccccc2)NC(=O)CNC(=O)CNC(=O)[C@@H](N)Cc2ccc(O)cc2)CSSC[C@H](C(=O)O)NC(=O)[C@@H](CC(C)C)NC(=O)[C@H](CCCCN)NC(=O)C2CCCN2C(=O)[C@H](CCCN=C(N)N)NC1=O (stereo in doubt)	–	–	–	46	–
CC[C@H](C)[C@@H]1NC(=O)[C@H](CCCNC(=N)N)NC(=O)[C@@H](NC(=O)[C@H](CC(C)C)NC(=O)[C@H](Cc2ccccc2)NC(=O)CNC(=O)CNC(=O)[C@@H](N)Cc2ccc(O)cc2)CSSC[C@@H](C(=O)N[C@@H](CCCCN)C(N)=O)NC(=O)[C@H](CCCNC(=N)N)NC1=O (H-YGGFLCRIRCK-NH2; disulfide 6-10)	7.03	10.04	10.33	–	–
CC[C@H](C)[C@H]1NC(=O)[C@H](CCCN=C(N)N)NC(=O)[C@@H](CCCN=C(N)N)NC(=O)[C@H](NC(=O)[C@H](Cc2ccccc2)NC(=O)CNC(=O)CNC(=O)[C@@H](N)Cc2ccc(O)cc2)CSSC[C@H](C(=O)N2CCC[C@@H]2C(=O)N[C@H](CCCCN)C(=O)O)NC1=O	–	–	–	36	–
CC(C)C[C@H](NC(=O)[C@H](Cc1ccccc1)NC(=O)CNC(=O)CNC(=O)[C@@H](N)Cc1ccc(O)cc1)C(=O)N[C@@H](CCCN=C(N)N)C(=O)N[C@@H](CCCN=C(N)N)C(=O)N[C@@H]1CSSC[C@@H](C(=O)N[C@@H](CCCCN)C(=O)O)NC(=O)[C@@H](CCCCN)NC(=O)[C@@H]2CCCN2C(=O)[C@@H](CCCN=C(N)N)NC1=O	–	–	–	56	–
CC(C)C[C@H](NC(=O)[C@H](Cc1ccccc1)NC(=O)CNC(=O)CNC(=O)[C@@H](N)Cc1ccc(O)cc1)C(=O)N[C@@H](CCCNC(=N)N)C(=O)N[C@@H](CCCNC(=N)N)C(=O)N[C@@H]1CSSC[C@H](C(=O)N[C@@H](CCCCN)C(N)=O)NC(=O)[C@H](CCCCN)NC(=O)[C@@H]2CCCN2C(=O)[C@H](CCCNC(=N)N)NC1=O	7.60	9.17	9.94	–	–
CC(C)C[C@H](NC(=O)[C@H](Cc1ccccc1)NC(=O)CNC(=O)CNC(=O)[C@@H](N)Cc1ccc(O)cc1)C(=O)N[C@@H](CCCN=C(N)N)C(=O)N[C@@H](CCCN=C(N)N)C(=O)N[C@H]1CSSC[C@H](C(=O)O)NC(=O)[C@@H](CC(C)C)NC(=O)[C@H](CCCCN)NC(=O)[C@H]2CCCN2C(=O)[C@H](CCCN=C(N)N)NC1=O	–	–	–	55	–
CC(C)C[C@H](NC(=O)[C@H](Cc1ccccc1)NC(=O)CNC(=O)CNC(=O)[C@@H](N)Cc1ccc(O)cc1)C(=O)N[C@@H](CCCN=C(N)N)C(=O)N[C@@H](CCCN=C(N)N)C(=O)N[C@H]1CSSC[C@H](C(N)=O)NC(=O)[C@H](CC(C)C)NC(=O)[C@H](CCCCN)NC(=O)[C@@H]2CCCN2C(=O)[C@H](CCCN=C(N)N)NC1=O	8.04	9.42	10.46	–	–
CC[C@H](C)[C@@H]1NC(=O)[C@H](CCCN=C(N)N)NC(=O)[C@H](CCCN=C(N)N)NC(=O)[C@@H](NC(=O)[C@H](Cc2ccccc2)NC(=O)CNC(=O)CNC(=O)[C@@H](N)Cc2ccc(O)cc2)CSSC[C@@H](C(=O)N[C@@H](CCCN=C(N)N)C(=O)N[C@@H](CCCCN)C(N)=O)NC1=O (H-YGGFCRRICRK-NH2; disulfide 5-9)	5.20	8.24	–	–	9.38
CC[C@H](C)[C@@H]1NC(=O)[C@H](CCCNC(=N)N)NC(=O)[C@H](CCCNC(=N)N)NC(=O)[C@@H](NC(=O)[C@H](Cc2ccccc2)NC(=O)CNC(=O)CNC(=O)[C@@H](N)Cc2ccc(O)cc2)CSSC[C@@H](C(N)=O)NC(=O)[C@H](CC(C)C)NC(=O)[C@H](CCCCN)NC(=O)[C@H]2CCCN2C(=O)[C@H](CCCNC(=N)N)NC1=O	5.39	8.61	9.68	–	–
CC[C@H](C)[C@@H]1NC(=O)[C@H](CCCN=C(N)N)NC(=O)[C@H](CCCN=C(N)N)NC(=O)[C@@H](NC(=O)[C@H](Cc2ccccc2)NC(=O)CNC(=O)[C@@H](C)NC(=O)[C@@H](N)Cc2ccc(O)cc2)CSSC[C@@H](C(N)=O)NC(=O)[C@@H]2CCCN2C(=O)[C@H](CCCN=C(N)N)NC1=O	< 5.22	8.01	7.09	–	–
CC[C@H](C)[C@H]1NC(=O)[C@H](CCCN=C(N)N)NC(=O)[C@@H](CCCN=C(N)N)NC(=O)[C@H](NC(=O)[C@H](Cc2ccccc2)NC(=O)CNC(=O)[C@@H](C)NC(=O)[C@@H](N)Cc2ccc(O)cc2)CSSC[C@H](C(=O)O)NC(=O)[C@H]2CCCN2C(=O)[C@H](CCCN=C(N)N)NC1=O	–	–	–	1.3	–
CC[C@H](C)[C@H]1NC(=O)[C@H](CCCN=C(N)N)NC(=O)[C@@H](CCCN=C(N)N)NC(=O)[C@H](NC(=O)[C@H](Cc2ccccc2)NC(=O)CNC(=O)CNC(=O)[C@@H](N)Cc2ccc(O)cc2)CSSC[C@H](C(=O)N[C@H](CCCN=C(N)N)C(=O)N[C@H](CCCCN)C(=O)O)NC1=O	–	–	–	43	–
CC[C@H](C)[C@@H]1NC(=O)[C@H](CCCN=C(N)N)NC(=O)[C@H](CCCN=C(N)N)NC(=O)[C@@H](NC(=O)[C@H](Cc2ccccc2)NC(=O)CNC(=O)CNC(=O)[C@@H](N)Cc2ccc(O)cc2)CSSC[C@@H](C(=O)N[C@@H](CCCCN)C(N)=O)NC(=O)[C@H](CCCN=C(N)N)NC1=O (H-YGGFCRRIRCK-NH2; disulfide 5-10)	< 5.52	8.37	9.23	–	–
